Assay results gathered from unrelated publications.
Compare with care: the assays were run in different laboratories.
Effect on: cell growth or viability

| SMILES | cell line | technique | tested at | time | measurement | value |
| --- | --- | --- | --- | --- | --- | --- |
| CC(C)Nc1ccnc(Nc2cccc(C(C)(C)C)c2)n1 | MV4-11 | ATP luminescence |  | 72 h | EC50 | > 13 µM |
| CNC(=O)COc1cc2cc(Nc3nc(N4CCC(C(=O)NCCCCCCCNC(=O)C[C@@H]5N=C(c6ccc(Cl)cc6)c6c(sc(C)c6C)-n6c(C)nnc65)CC4)ncc3Cl)cc(OC)c2n(C)c1=O | human Fibroblast |  |  | 72 h | EC50 | ~0.47 µM |
| CC(C)=CCC[C@](C)(O)[C@H]1CC[C@]2(C)[C@@H]1[C@H](O)C[C@@H]1[C@@]3(C)CC[C@H](O[C@@H]4O[C@H](CO)[C@@H](O)[C@H](O)[C@H]4O[C@@H]4O[C@H](CO)[C@@H](O)[C@H](O)[C@H]4O)C(C)(C)[C@@H]3CC[C@]12C | BEAS-2B | MTT |  | 72 h | IC80 | > 100 µM |
| COC(=O)c1cccc(-c2cccc(Nc3nccc(NC4CCCCC4)n3)c2)c1 | MV4-11 | ATP luminescence |  | 72 h | EC50 | 7.59 µM |
| COc1ccc(-c2ccc(-c3ccc(C(=N)N)nc3)s2)cc1 | MDA-MB-468 | SRB |  |  | GI50 | 1.63 µM |
| COC(=O)c1c(C)ncn1CC(c1c[nH]c2ccc(C)cc12)c1c[nH]c2ccc(C)cc12 | human Fibroblast | MTS | 20 µM | 24 h | inhibition | 13.8% |
| N#Cc1ccc(COC[C@H]2O[C@@H](n3c(NCc4ccc(Cl)c(Cl)c4)nc4c(N)ncnc43)[C@H](O)[C@@H]2O)cc1 | HN-6 |  |  | 72 h | IC50 | 4.86 µM |
| c1ccc(-c2cccc(Nc3nccc(NC4CCCCC4)n3)c2)cc1 | MV4-11 | ATP luminescence |  | 72 h | EC50 | > 4 µM |
| CC(C)(CO)Cn1nc(-c2ccc3nc(OCC(F)(F)F)ccc3c2)c2c(N)ncnc21 | CRL8155 |  |  |  | GI50 | > 10 µM |
| CCOC(=O)c1c(C)ncn1CC(c1cn(C)c2ccc([N+](=O)[O-])cc12)c1cn(C)c2ccc([N+](=O)[O-])cc12 | human Fibroblast | MTS | 20 µM | 24 h | inhibition | 21.1% |
| COC(C)(C)CCC[C@](C)(O)[C@H]1CC[C@]2(C)[C@@H]1[C@H](O)C[C@@H]1[C@@]3(C)CC[C@H](O)C(C)(C)[C@@H]3CC[C@]12C | BEAS-2B | MTT |  | 72 h | IC20 | 4.46 µM |
| COC(=O)c1cccc(-c2cccc(Nc3nccc(NC(C)C)n3)c2)c1 | MV4-11 | ATP luminescence |  | 72 h | EC50 | 4.89 µM |
| Cn1nnc2c(C(N)=O)ncn2c1=O | SGC-7901 |  |  |  | EC50 | > 1000 µM |
| C[C@H](Nc1ccnc(Nc2cccc(-c3cccnc3)c2)n1)C(=O)O | MV4-11 | ATP luminescence |  | 72 h | EC50 | > 8 µM |
| COC(=O)c1c(C)ncn1CC(c1cn(C)c2ccccc12)c1cn(C)c2ccccc12 | human Fibroblast | MTS | 20 µM | 24 h | inhibition | 5.1% |
| CCCNc1ccnc(Nc2cccc(-c3cccnc3)c2)n1 | MV4-11 | ATP luminescence |  | 72 h | EC50 | 0.138 µM |
| CC1(C)C(=O)NC2=C1C(=O)C(=O)c1ccccc12 | HN-6 |  |  | 72 h | IC50 | > 20 µM |
| COC(=O)c1c(C)ncn1CC(c1c[nH]c2ccccc12)c1c[nH]c2ccccc12 | human Fibroblast | MTS | 20 µM | 24 h | inhibition | 12% |
| COc1ccc(-c2ccc(-c3ccc(C(=N)N)nc3)s2)cc1Cl | LOX IMVI | SRB |  |  | GI50 | 1.87 µM |
